Measured values pooled from the literature.
Compare with care: the assays were run in different laboratories.
Matrix: Caco-2

`Cc1ncc(Cl)cc1NCc1ccc(C(=O)N[C@@H](CC2CCCC2)C(=O)NC2CC2)s1` gave an efflux ratio of 41 (5 µM; 2 h; pH 7.4).
`O=c1c(O[C@@H]2O[C@H](CO)[C@H](O)[C@H](O)[C@H]2O)c(-c2ccc(O)c(O)c2)oc2cc(O)cc(O)c12` gave an efflux ratio of 1.56 (200 µg/mL).
`O=C(NCc1nc(-c2ccc(C(F)(F)F)cc2)cs1)[C@H]1CCCN(C(=O)COCCN2CCCCC2)C1` has an efflux ratio of 27.
`N#Cc1ccc(C[C@H](Nc2nnc(-c3ccc(F)cc3)s2)C(=O)N2CCc3ccccc32)cc1` gave an efflux ratio of > 20 (100 µM; 2 h).
With `COCC(=O)N1CCC[C@H](C(=O)NCc2nc(-c3ccccc3)cs2)C1` the efflux ratio was 1.
For `CCCCCCOC(=O)NC(=N)c1ccc(NCc2nc3cc(C(=O)N(CCC(=O)OCC)c4ccccn4)ccc3n2C)cc1`, the efflux ratio was 510 (5 µM; 2 h).
For `O=c1cc(-c2ccc(O)cc2)oc2c([C@@H]3O[C@H](CO)[C@@H](O)[C@H](O)[C@H]3O)c(O)cc(O)c12`, the efflux ratio was 1.28 (200 µg/mL).
`N#Cc1ccc(C[C@H](Nc2c(Nc3ccc(Br)cc3)c(=O)c2=O)C(=O)N2CCc3ccccc32)cc1` has an efflux ratio of > 20 (100 µM; 2 h).
`CC[C@]1(O)C[C@@H]2CN(CCc3c([nH]c4ccccc34)[C@@](C(=O)OC)(c3cc4c(cc3OC)N(C)[C@H]3[C@@](O)(C(=O)OC)[C@H](OC(C)=O)[C@]5(CC)C=CCN6CC[C@]43[C@@H]65)C2)C1` has an efflux ratio of 13.5 (10 µM; 2 h).
`CC(C)(N)COCC(=O)N1CCC[C@H](C(=O)NCc2nc(-c3ccc(C(F)(F)F)cc3)cs2)C1` has an efflux ratio of 240.
The efflux ratio of `CO/N=C(\C(=O)N[C@@H]1C(=O)N2C(C(=O)O)=C(CSC(=O)c3ccco3)CS[C@H]12)c1csc(N)n1` is reported as 1.96 (200 µg/mL; 2 h; pH 7.4).
`N[C@@H](COCC(=O)N1CCC[C@H](C(=O)NCc2nc(-c3ccc(C(F)(F)F)cc3)cs2)C1)c1ccccc1` gave an efflux ratio of 11.
For `C[C@H]1O[C@@H](O[C@H]2[C@@H](O)C[C@H](O[C@H]3[C@@H](O)C[C@H](O[C@H]4CC[C@@]5(C)[C@H](CC[C@@H]6[C@@H]5C[C@@H](O)[C@]5(C)[C@@H](C7=CC(=O)OC7)CC[C@]65O)C4)O[C@@H]3C)O[C@@H]2C)C[C@H](O)[C@@H]1O`, the efflux ratio was 28.3 (10 µM; 2 h).
